Converted amounts (≈) assume the structure as drawn.
How the values were obtained:
[1] = system: Human immunodeficiency virus 1; test: Antiviral activity against HIV1 RES056 infected in human MT4 cells assessed as reduction in virus-induced cytopathic effect after 5 days by MTT assay; format: functional, organism-based; conditions: Human immunodeficiency virus 1, RES056, MT4, 120 h
[2] = (§1) Cytotoxicity against human MT4 cells after 5 days by MTT assay; format: cell-based; conditions: MT4 cells
[3] = Selectivity ratio of CC50 for human MT4 cells to EC50 for HIV1 RES056 infected in human MT4 cells; format: toxicity, cell-based; conditions: read-out: Ratio CC50/EC50
[4] = system: Human immunodeficiency virus 2; test: Antiviral activity against HIV2 ROD infected in human MT4 cells assessed as reduction in virus-induced cytopathic effect after 5 days by MTT assay; conditions: Human immunodeficiency virus 2, ISOLATE ROD, MT4, 120 h
[5] = Selectivity ratio of CC50 for human MT4 cells to EC50 for HIV1 3B infected in human MT4 cells; format: toxicity, cell-based; conditions: read-out: Ratio CC50/EC50
[6] = system: Human immunodeficiency virus 1; test: Antiviral activity against wild type HIV1 3B infected in human MT4 cells assessed as reduction in virus-induced cytopathic effect after 5 days by MTT assay; format: functional, organism-based; conditions: Human immunodeficiency virus 1, 3B, MT4, 120 h
[7] = Aqueous solubility of the compound at pH at 7.4 by HPLC analysis; format: physicochemical; conditions: buffer, pH 7.4
Method in brief: (§2)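 Aqueous solubility read by HPLC in buffer at pH 2.0, 7.0 or 7.4.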

[8] = Sub-acute toxicity in Kunming mouse assessed as proximal convoluted tubule edema in kidney at 50 mg/kg/day, po administered for 2 weeks by hematoxylin and eosin staining-based assay; format: organism-based; conditions: in vivo, 336 h
Method in brief: (§3)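 Mice were dosed orally at 50 mg/kg/day for 2 weeks and observed for behavioural abnormalities during treatment. Organs were then examined by hematoxylin–eosin staining.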

[9] = system: Human immunodeficiency virus 1; test: Antiviral activity against HIV1 harboring reverse transcriptase E138K mutant infected in human MT4 cells assessed as reduction in virus-induced cytopathic effect after 5 days by MTT assay; format: functional, organism-based; conditions: Human immunodeficiency virus 1, MT4, 120 h
[10] = Sub-acute toxicity in Kunming mouse assessed as alveolar hemorrhage at 50 mg/kg/day, po administered for 2 weeks by hematoxylin and eosin staining-based assay; format: organism-based; conditions: in vivo, 336 h; method in brief: as §3
[11] = system: Human immunodeficiency virus 1; test: Antiviral activity against HIV1 harboring reverse transcriptase F227L/V106A double mutant infected in human MT4 cells assessed as reduction in virus-induced cytopathic effect after 5 days by MTT assay; format: functional, organism-based; conditions: Human immunodeficiency virus 1, MT4, 120 h
[12] = system: Human immunodeficiency virus 1; test: Antiviral activity against HIV1 harboring reverse transcriptase Y181C mutant infected in human MT4 cells assessed as reduction in virus-induced cytopathic effect after 5 days by MTT assay; format: functional, organism-based; conditions: Human immunodeficiency virus 1, MT4, 120 h
[13] = Sub-acute toxicity in Kunming mouse assessed as alveolar interstitial thickening at 50 mg/kg/day, po administered for 2 weeks by hematoxylin and eosin staining-based assay; format: organism-based; conditions: in vivo, 336 h; method in brief: as §3
[14] = Aqueous solubility of the compound in FASSIF by HPLC analysis; format: physicochemical; conditions: simulated gi fluid
Method in brief: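 Solubility read by HPLC in fasted state simulated intestinal fluid (FaSSIF).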

[15] = system: Human immunodeficiency virus 1; test: Antiviral activity against HIV1 harboring reverse transcriptase L100I mutant infected in human MT4 cells assessed as reduction in virus-induced cytopathic effect after 5 days by MTT assay; format: functional, organism-based; conditions: Human immunodeficiency virus 1, MT4, 120 h
[16] = Aqueous solubility of the compound at pH at 7 by HPLC analysis; format: physicochemical; conditions: buffer, pH 7; method in brief: as §2
[17] = Protein binding in rat plasma assessed as recovery rate at 1 uM after 5 hrs by LC/MS analysis; format: ADME, cell-free
Method in brief: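 Equilibrium dialysis against plasma proteins: human plasma for line 1, Wistar rat plasma for line 2. Reference drug tested at 1 μM. Recovery rate reported alongside percent protein-binding rate.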

[18] = Selectivity ratio of CC50 for human MT4 cells to EC50 for HIV1 harboring reverse transcriptase Y181C mutant infected in human MT4 cells; format: toxicity, cell-based; conditions: read-out: Ratio CC50/EC50
[19] = system: Human immunodeficiency virus 1; test: Resistance factor, ratio of EC50 for HIV1 harboring reverse transcriptase E138K mutant to EC50 for wild type HIV1; format: functional
Method in brief: (§4)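 The resistance factor is the EC50 against the mutant strain divided by the EC50 against wild-type HIV-1. Both were measured in MT-4 cells by MTT read-out of protection from virus-induced cytopathicity.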

[20] = Selectivity ratio of CC50 for human MT4 cells to EC50 for HIV1 harboring reverse transcriptase K103N mutant infected in human MT4 cells; format: toxicity, cell-based; conditions: read-out: Ratio CC50/EC50
[21] = system: Human immunodeficiency virus 1; test: Resistance factor, ratio of EC50 for HIV1 harboring reverse transcriptase L100I mutant to EC50 for wild type HIV1; format: functional; method in brief: as §4
[22] = Selectivity ratio of CC50 for human MT4 cells to EC50 for HIV1 harboring reverse transcriptase L100I mutant infected in human MT4 cells; format: toxicity, cell-based; conditions: read-out: Ratio CC50/EC50
[23] = Selectivity ratio of CC50 for human MT4 cells to EC50 for HIV1 harboring reverse transcriptase Y188L mutant infected in human MT4 cells; format: toxicity, cell-based; conditions: read-out: Ratio CC50/EC50
[24] = system: Human immunodeficiency virus 1; test: Resistance factor, ratio of EC50 for HIV1 harboring reverse transcriptase Y188L mutant to EC50 for wild type HIV1; format: functional; method in brief: as §4
[25] = system: Human immunodeficiency virus 1; test: Resistance factor, ratio of EC50 for HIV1 harboring reverse transcriptase F227L/V106A double mutant to EC50 for wild type HIV1; format: functional; method in brief: as §4
MT4 = test: as §1; format: cell-based; conditions: mt4, 120 h
[26] = Aqueous solubility of the compound at pH at 2 by HPLC analysis; format: physicochemical; conditions: buffer, pH 2; method in brief: as §2
[27] = molecular target: Human immunodeficiency virus type 1 reverse transcriptase (Human immunodeficiency virus 1, UniProt Q72547); test: Inhibition of recombinant HIV1 reverse transcriptase using (DIG)-dUTP and biotin-labeled dNTPs as substrate after 1 hr by ELISA
[28] = system: Human immunodeficiency virus 1; test: Resistance factor, ratio of EC50 for HIV1 harboring reverse transcriptase K103N mutant to EC50 for wild type HIV1; format: functional; method in brief: as §4
[29] = Selectivity ratio of CC50 for human MT4 cells to EC50 for HIV1 harboring reverse transcriptase F227L/V106A double mutant infected in human MT4 cells; format: toxicity, cell-based; conditions: read-out: Ratio CC50/EC50
[30] = system: Human immunodeficiency virus 1; test: Antiviral activity against HIV1 harboring reverse transcriptase K103N mutant infected in human MT4 cells assessed as reduction in virus-induced cytopathic effect after 5 days by MTT assay; format: functional, organism-based; conditions: Human immunodeficiency virus 1, MT4, 120 h
[31] = system: Human immunodeficiency virus 1; test: Resistance factor, ratio of EC50 for HIV1 harboring reverse transcriptase Y181C mutant to EC50 for wild type HIV1; format: functional; method in brief: as §4
[32] = Selectivity ratio of CC50 for human MT4 cells to EC50 for HIV1 harboring reverse transcriptase E138K mutant infected in human MT4 cells; format: toxicity, cell-based; conditions: read-out: Ratio CC50/EC50
[33] = system: Human immunodeficiency virus 1; test: Antiviral activity against HIV1 harboring reverse transcriptase Y188L mutant infected in human MT4 cells assessed as reduction in virus-induced cytopathic effect after 5 days by MTT assay; format: functional, organism-based; conditions: Human immunodeficiency virus 1, MT4, 120 h

Row | Compound | EC50 [1] | selectivity ratio [3] | EC50 [4] | selectivity ratio [5] | EC50 [6] | EC50 [9] | EC50 [11] | EC50 [12] | solubility [14] | EC50 [15] | selectivity ratio [18] | Ratio EC50 [19] | selectivity ratio [20] | Ratio EC50 [21] | selectivity ratio [22] | selectivity ratio [23] | Ratio EC50 [24] | Ratio EC50 [25] | CC50 (MT4) | solubility [26] | further results
1 | Cc1cc(C#N)cc(C)c1Oc1nc(NC2CCN(Cc3cccc(C(N)=O)c3)CC2)nc2c1SCCC2 | 1050 nM | 5.5 | > 5800 nM | 1140 | 5.1 nM |  |  |  |  |  |  |  |  |  |  |  |  |  |  |  | CC50 at 120 h [2]: 5800 nM
2 | Cc1cc(C#N)cc(C)c1Oc1nc(Nc2ccc(C#N)cc2)nc(N)c1Br [ETRAVIRINE] | 45.4 nM |  |  |  | 5.1 nM | 9.7 nM | 19.7 nM | 14.5 nM | 13.2 µg/mL (≈ 30.3 µM) | 6 nM |  |  |  |  |  |  |  |  |  |  | solubility ([7]; read-out: solubility): < 1 µg/mL; Activity [8]: Toxic; Activity [10]: Toxic; Activity [13]: Toxic; solubility ([16]; read-out: solubility): < 1 µg/mL
3 | CC(=O)CC(c1ccccc1)c1c(O)c2ccccc2oc1=O (centres undefined) [WARFARIN] |  |  |  |  |  |  |  |  |  |  |  |  |  |  |  |  |  |  |  |  | Drug recovery [17]: 107%
4 | Cc1cc(C#N)cc(C)c1Oc1nc(NC2CCN(Cc3ccc(S(N)(=O)=O)cc3)CC2)nc2c1COC2 | 38 nM | 725 | ≥ 8370 nM | 9520 | 2.8 nM | 7.9 nM | 12.7 nM | 5.4 nM | 8.42 µg/mL (≈ 15.7 µM) | 3 nM | 5090 | 2.7 | 9220 | 1.1 | 8940 | 1810 | 5.3 | 4.2 | 27500 nM | 174 µg/mL (≈ 325 µM) | solubility [7]: 5.68 µg/mL (≈ 10.6 µM); IC50 [27]: 109 nM; Ratio EC50 [28]: 1; selectivity ratio [29]: 2270; EC50 [30]: 2.9 nM; Ratio EC50 [31]: 1.9; selectivity ratio [32]: 3470; solubility [16]: 10.3 µg/mL (≈ 19.3 µM); EC50 [33]: 15.2 nM
5 | Cc1cc(C#N)cc(C)c1Oc1nc(NC2CCN(Cc3ccc(S(N)(=O)=O)cc3)CC2)nc2c1SCC2 | 28.8 nM | 692 | 6550 nM | 4580 | 4.3 nM | 12.8 nM | 13.7 nM | 8 nM | 10 µg/mL (≈ 18.2 µM) | 5.8 nM | 2070 | 2.7 | 2840 | 1.2 | 2880 | 1640 | 2.2 | 2.9 | 19900 nM | 192 µg/mL (≈ 349 µM) | solubility [7]: 2.54 µg/mL (≈ 4.61 µM); IC50 [27]: 74 nM; Ratio EC50 [28]: 1.3; selectivity ratio [29]: 1220; EC50 [30]: 5.9 nM; Ratio EC50 [31]: 1.7; selectivity ratio [32]: 1300; solubility [16]: 8.26 µg/mL (≈ 15 µM); EC50 [33]: 10.1 nM
6 | Cc1cc(C#N)cc(C)c1Oc1nc(NC2CCN(Cc3ccncc3)CC2)nc2c1COC2 | 43.1 nM | 871 | 5120 nM | 15900 | 2.3 nM | 6.2 nM | 10.5 nM | 4.9 nM | 8.57 µg/mL (≈ 18.8 µM) | 4.1 nM | 7630 | 2.6 | 31200 | 1.8 | 9040 | 4770 | 3.3 | 4.4 | 37600 nM | 223 µg/mL (≈ 488 µM) | IC50 [27]: 56 nM; Ratio EC50 [28]: 0.5; selectivity ratio [29]: 3580; EC50 [30]: 1.2 nM; Ratio EC50 [31]: 2.1; selectivity ratio [32]: 6020; solubility [16]: 14.6 µg/mL (≈ 32 µM); EC50 [33]: 7.8 nM
7 | Cc1cc(C#N)cc(C)c1Oc1nc(NC2CCN(Cc3ccc(S(C)(=O)=O)cc3)CC2)nc2c1COC2 | 41.6 nM | 752 | > 27000 nM | 15900 | 1.9 nM | 7.8 nM | 7.2 nM | 4.9 nM | 23.6 µg/mL (≈ 44.2 µM) | 3.4 nM | 6320 | 4 | 15200 | 1.8 | 9050 | 3940 | 4 | 3.7 | 31300 nM | 164 µg/mL (≈ 307 µM) | solubility [7]: < 1 µg/mL; IC50 [27]: 77 nM; Ratio EC50 [28]: 1; selectivity ratio [29]: 4350; EC50 [30]: 2 nM; Ratio EC50 [31]: 2.5; selectivity ratio [32]: 3990; solubility [16]: 1.37 µg/mL (≈ 2.57 µM); EC50 [33]: 7.9 nM

— ChEMBL document CHEMBL4368909, “Identification of Dihydrofuro[3,4- d]pyrimidine Derivatives as Novel HIV-1 Non-Nucleoside Reverse Transcriptase Inhibitors with Promising Antiviral Activities and Desirable Physicochemical Properties” (J Med Chem, 2019)
